Laboratory results published in paper PMC4823774 (Bioorganic & medicinal chemistry letters, 2016).
Each block holds one compound with its values, some of them ahead of it.

Experiments:
human mGlu1 = human mGlu1 (Homo sapiens, UniProt Q13255); assay: Calcium mobilization mGlu1 PAM assay; format: cell-based
In short: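 Tetracycline-inducible human mGlu1 T-REx-293 cells, induced overnight at 80,000 cells/well with 50 ng/mL tetracycline. Loaded with 1.15 μM Fluo-4 AM in HBSS/20 mM HEPES/2.5 mM probenecid, 45 min, 37 °C. Half-log dilutions or DMSO preincubated 2.5 min, then EC20 glutamate for 1 min. ECmax glutamate on vehicle wells. Peak minus pre-agonist basal fluorescence; concentration-response curve fitting.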

CNS penetration = settings: in vivo
[1] = Human liver microsome stability and intrinsic clearance; format: in vitro ADME; settings: for stability in human liver microsomes: in words
[2] = Rat liver microsome stability and intrinsic clearance; format: in vitro ADME; settings: for stability in rat liver microsomes: in words
[3] = Rat brain homogenate binding; format: in vitro ADME
Human plasma stability = format: in vitro ADME
Rat plasma stability = format: in vitro ADME
CYP = CYP profile; format: in vitro ADME
[4] = Clearance in in vitro DMPK assays, species not stated; format: in vitro ADME

human mGlu1, sequence (Q13255 19-1194): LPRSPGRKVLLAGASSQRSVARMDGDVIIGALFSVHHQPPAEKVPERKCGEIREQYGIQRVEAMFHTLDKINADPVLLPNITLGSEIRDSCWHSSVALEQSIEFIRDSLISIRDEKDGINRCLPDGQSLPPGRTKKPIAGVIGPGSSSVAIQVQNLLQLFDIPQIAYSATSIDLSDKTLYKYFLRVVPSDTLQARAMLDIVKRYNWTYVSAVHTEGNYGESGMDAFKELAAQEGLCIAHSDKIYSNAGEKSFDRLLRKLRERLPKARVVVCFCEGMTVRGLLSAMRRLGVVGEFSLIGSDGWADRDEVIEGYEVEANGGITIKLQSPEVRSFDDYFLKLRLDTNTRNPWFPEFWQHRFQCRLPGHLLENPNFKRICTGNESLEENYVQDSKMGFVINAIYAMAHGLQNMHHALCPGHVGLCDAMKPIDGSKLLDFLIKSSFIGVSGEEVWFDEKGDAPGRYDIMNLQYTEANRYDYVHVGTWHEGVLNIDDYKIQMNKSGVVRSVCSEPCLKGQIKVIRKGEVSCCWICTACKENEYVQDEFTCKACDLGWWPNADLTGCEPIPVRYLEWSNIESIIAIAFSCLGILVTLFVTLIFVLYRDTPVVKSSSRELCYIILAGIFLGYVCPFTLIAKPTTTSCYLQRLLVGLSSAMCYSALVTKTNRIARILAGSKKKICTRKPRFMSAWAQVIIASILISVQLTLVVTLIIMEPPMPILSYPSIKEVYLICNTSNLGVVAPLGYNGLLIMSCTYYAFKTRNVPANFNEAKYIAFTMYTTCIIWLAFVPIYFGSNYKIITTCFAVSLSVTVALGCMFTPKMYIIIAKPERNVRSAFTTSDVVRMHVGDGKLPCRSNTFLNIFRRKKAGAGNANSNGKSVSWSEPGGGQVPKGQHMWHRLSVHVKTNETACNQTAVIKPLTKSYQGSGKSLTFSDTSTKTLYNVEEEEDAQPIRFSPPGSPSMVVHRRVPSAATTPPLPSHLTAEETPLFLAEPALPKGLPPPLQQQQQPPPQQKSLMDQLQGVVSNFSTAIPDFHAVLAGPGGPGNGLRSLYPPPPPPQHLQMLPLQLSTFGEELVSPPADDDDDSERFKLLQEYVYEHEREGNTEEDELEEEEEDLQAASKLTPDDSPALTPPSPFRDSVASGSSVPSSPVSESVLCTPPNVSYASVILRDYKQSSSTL

- mGlu1 pEC50 (±SEM) (human mGlu1; calcium mobilization, n=3 in triplicate, tables): 6.75±0.07
- stability in human liver microsomes [1]: hydrolytically stable
- CLhep predicted ([1]; liver microsomes): 8.53 mL/min/kg
- stability in rat liver microsomes [2]: hydrolytically stable
- CLhep predicted ([2]; liver microsomes): 54.1 mL/min/kg
- CLp (In vivo rat PK): 11.1 mL/min/kg
- brain homogenate binding [3]: > 99%
Structure (SMILES): Cc1ccoc1C(=O)Nc1ccc(N2Cc3c(Cl)cccc3C2=O)c(Cl)c1 [21a, N-(3-chloro-4-(4-chloro-1-oxoisoindolin-2-yl)phenyl)-3-methylfuran-2-carboxamide]

- EC50 (human mGlu1): ~1 µM
Structure (SMILES): Cc1ccoc1C(=O)Nc1ccc(N2Cc3c(Cl)cccc3C2=O)cc1F [22h]

- EC50 (human mGlu1): ~1 µM
Structure (SMILES): Cc1cccnc1C(=O)Nc1ccc(N2Cc3c(Cl)cccc3C2=O)c(Cl)c1 [22k]

The remaining lines, values behind:

Structure (SMILES): Cc1ccoc1C(=O)Nc1ccc(N2C(=O)[C@H]3CCCC[C@H]3C2=O)c(Cl)c1 [20a]
- mGlu1 PAM activity (in words) (human mGlu1): inactive

Structure (SMILES): Cc1ccoc1C(=O)Nc1ccc(N2C(=O)[C@@H]3CCCC[C@H]3C2=O)c(Cl)c1 [20b]
- mGlu1 PAM activity (in words) (human mGlu1): inactive

Structure (SMILES): Cc1ccoc1C(=O)Nc1ccc(NC(=O)c2ccccc2C(=O)O)c(Cl)c1 [20c]
- CNS penetration (in words) (CNS penetration): not CNS penetrant

Structure (SMILES): Cc1ccoc1C(=O)Nc1ccc(N2Cc3ccccc3C2=O)c(Cl)c1 [20e]
- mGlu1 PAM activity (in words) (human mGlu1): active
- stability in human liver microsomes [1]: complete stability
- stability in rat liver microsomes [2]: complete stability

Structure (SMILES): Cc1ccoc1C(=O)Nc1ccc(N2Cc3ccccc3C2)c(Cl)c1 [20f]
- mGlu1 PAM activity (in words) (human mGlu1): active

Structure (SMILES): Cc1ccoc1C(=O)Nc1ccc(N2C(=O)Cc3ccccc32)c(Cl)c1 [20g]
- mGlu1 PAM activity (in words) (human mGlu1): inactive

Structure (SMILES): Cc1ccoc1C(=O)Nc1ccc(N2CCc3ccccc32)c(Cl)c1 [20h]
- mGlu1 PAM activity (in words) (human mGlu1): active

Structure (SMILES): Cc1ccoc1C(=O)Nc1ccc(N2C(=O)Cc3ccccc3C2=O)c(Cl)c1 [compound 17]
- stability in human plasma (Human plasma stability): unstable
- stability in rat plasma (Rat plasma stability): unstable
- CYP profile (in words) (CYP): clean CYP profile

Structure (SMILES): Cc1ccoc1C(=O)Nc1ccc(N2C(=O)CCc3ccccc32)c(Cl)c1 [compound 19]
- clearance (in words) [4]: supprahepatic
- stability in human plasma (Human plasma stability): stable
- stability in rat plasma (Rat plasma stability): stable
